# Laboratory results reported in ChEMBL document CHEMBL1142695, “Discovery of functionally selective 7,8,9,10-tetrahydro-7,10-ethano-1,2,4-triazolo[3,4-a]phthalazines as GABA A receptor agonists at the alpha3 subunit” (J Med Chem, 2005).
# Legend:
# Type in all cases: cell-based
# [1] = biological target: T1, GABA-A receptor; alpha-1/beta-3/gamma-2 (Homo sapiens, UniProt P14867+P18507+P28472); experiment: Inhibition of [3H]Ro-151788 binding to recombinant human gamma-aminobutyric-acid A receptor alpha-1-beta-3-gamma-2 subtype expressed in L (tk-) cells
# T1 sequence (P14867 whole entry): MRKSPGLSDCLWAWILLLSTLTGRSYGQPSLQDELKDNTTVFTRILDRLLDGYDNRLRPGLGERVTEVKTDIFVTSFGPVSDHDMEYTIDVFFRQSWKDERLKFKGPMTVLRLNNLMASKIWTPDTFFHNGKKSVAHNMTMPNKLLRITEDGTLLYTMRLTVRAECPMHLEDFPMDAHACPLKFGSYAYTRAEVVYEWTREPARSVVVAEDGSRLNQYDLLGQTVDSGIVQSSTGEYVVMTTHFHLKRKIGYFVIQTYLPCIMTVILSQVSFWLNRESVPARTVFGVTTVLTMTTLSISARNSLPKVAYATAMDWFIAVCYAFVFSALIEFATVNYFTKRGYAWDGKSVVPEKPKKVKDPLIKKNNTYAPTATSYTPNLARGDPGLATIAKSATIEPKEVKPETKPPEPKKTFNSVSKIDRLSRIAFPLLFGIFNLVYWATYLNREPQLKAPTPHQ
# T1 sequence (P18507 whole entry): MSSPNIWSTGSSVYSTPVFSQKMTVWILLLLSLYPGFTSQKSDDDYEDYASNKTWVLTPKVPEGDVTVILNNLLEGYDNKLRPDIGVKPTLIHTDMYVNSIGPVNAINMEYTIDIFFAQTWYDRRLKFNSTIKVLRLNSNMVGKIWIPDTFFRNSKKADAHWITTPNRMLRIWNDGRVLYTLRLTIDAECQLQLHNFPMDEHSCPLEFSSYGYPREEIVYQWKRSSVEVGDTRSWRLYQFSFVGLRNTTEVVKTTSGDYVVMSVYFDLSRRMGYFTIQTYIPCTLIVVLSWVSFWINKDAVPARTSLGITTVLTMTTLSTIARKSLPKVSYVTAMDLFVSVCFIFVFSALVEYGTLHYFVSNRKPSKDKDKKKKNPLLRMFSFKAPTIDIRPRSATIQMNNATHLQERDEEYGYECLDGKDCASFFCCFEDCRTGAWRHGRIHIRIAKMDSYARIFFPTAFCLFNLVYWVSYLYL
# T1 sequence (P28472 whole entry): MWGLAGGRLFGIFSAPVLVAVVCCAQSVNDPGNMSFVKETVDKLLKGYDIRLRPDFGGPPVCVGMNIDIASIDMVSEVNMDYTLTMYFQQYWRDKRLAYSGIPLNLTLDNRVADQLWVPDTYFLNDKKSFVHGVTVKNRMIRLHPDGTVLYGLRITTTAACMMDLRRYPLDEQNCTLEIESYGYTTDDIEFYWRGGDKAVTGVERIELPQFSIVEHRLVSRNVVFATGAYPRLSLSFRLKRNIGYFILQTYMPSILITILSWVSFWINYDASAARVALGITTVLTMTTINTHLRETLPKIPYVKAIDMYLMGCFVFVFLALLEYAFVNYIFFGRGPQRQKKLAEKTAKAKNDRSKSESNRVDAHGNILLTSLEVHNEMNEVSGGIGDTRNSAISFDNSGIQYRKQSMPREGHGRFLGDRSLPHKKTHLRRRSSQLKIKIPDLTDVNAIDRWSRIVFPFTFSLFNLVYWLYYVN
# [2] = biological target: GABA-A receptor; alpha-3/beta-3/gamma-2 (Homo sapiens) (UniProt P18507+P28472+P34903); experiment: Efficacy was measured as modulation of the current in response to GABA at hGABA alpha-3-beta-3-gamma-2 receptor expressed in Xenopus oocytes; conditions: Oocyte
# Procedure, shortened: (§1)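 Two-electrode voltage clamp on Xenopus oocytes expressing each receptor combination. […] Value is percent increase or decrease of the EC20 GABA current.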
# [3] = biological target: T2, GABA-A receptor; alpha-5/beta-3/gamma-2 (Homo sapiens, UniProt P18507+P28472+P31644); experiment: Inhibition of [3H]Ro-151788 binding to recombinant human gamma-aminobutyric-acid A receptor alpha-5-beta-3-gamma-2 subtype expressed in L (tk-) cells
# T2 sequence (P18507 whole entry): T1 sequence (P18507 whole entry)
# T2 sequence (P28472 whole entry): T1 sequence (P28472 whole entry)
# T2 sequence (P31644 whole entry): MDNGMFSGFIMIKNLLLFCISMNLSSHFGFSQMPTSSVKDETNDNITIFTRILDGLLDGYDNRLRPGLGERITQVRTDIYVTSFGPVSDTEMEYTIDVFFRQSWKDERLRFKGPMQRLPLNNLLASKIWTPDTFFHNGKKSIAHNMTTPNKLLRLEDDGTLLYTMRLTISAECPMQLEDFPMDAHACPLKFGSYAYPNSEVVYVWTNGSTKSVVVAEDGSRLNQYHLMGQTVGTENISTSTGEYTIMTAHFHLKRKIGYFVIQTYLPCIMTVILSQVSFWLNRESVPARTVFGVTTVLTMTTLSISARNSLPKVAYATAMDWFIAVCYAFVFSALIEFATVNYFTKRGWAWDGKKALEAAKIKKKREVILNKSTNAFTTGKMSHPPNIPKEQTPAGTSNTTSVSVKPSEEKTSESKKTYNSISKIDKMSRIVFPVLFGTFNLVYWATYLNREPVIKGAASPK
# [4] = biological target: T3, GABA-A receptor; alpha-3/beta-3/gamma-2 (Homo sapiens, UniProt P18507+P28472+P34903); experiment: Inhibition of [3H]Ro-151788 binding to recombinant human gamma-aminobutyric-acid A receptor alpha-3-beta-3-gamma-2 subtype expressed in L (tk-) cells
# T3 sequence (P18507 whole entry): T1 sequence (P18507 whole entry)
# T3 sequence (P28472 whole entry): T1 sequence (P28472 whole entry)
# T3 sequence (P34903 whole entry): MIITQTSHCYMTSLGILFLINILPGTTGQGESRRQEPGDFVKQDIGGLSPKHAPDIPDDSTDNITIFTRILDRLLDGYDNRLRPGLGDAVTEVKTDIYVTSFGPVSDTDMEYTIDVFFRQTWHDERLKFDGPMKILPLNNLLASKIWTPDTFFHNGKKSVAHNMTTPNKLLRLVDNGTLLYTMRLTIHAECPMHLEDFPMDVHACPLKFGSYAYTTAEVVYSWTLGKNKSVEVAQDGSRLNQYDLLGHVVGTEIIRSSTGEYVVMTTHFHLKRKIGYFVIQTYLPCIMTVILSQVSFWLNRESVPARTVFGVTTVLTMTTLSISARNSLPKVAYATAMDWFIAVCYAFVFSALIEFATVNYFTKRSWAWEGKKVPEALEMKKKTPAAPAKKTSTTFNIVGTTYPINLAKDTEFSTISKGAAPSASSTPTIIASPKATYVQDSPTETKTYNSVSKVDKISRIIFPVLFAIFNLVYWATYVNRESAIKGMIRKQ
# [5] = biological target: T4, GABA-A receptor; alpha-2/beta-3/gamma-2 (Homo sapiens, UniProt P18507+P28472+P47869); experiment: Inhibition of [3H]Ro-151788 binding to recombinant human gamma-aminobutyric acid A receptor alpha-2-beta-3-gamma-2 subtype expressed in L (tk-) cells
# T4 sequence (P18507 whole entry): T1 sequence (P18507 whole entry)
# T4 sequence (P28472 whole entry): T1 sequence (P28472 whole entry)
# T4 sequence (P47869 whole entry): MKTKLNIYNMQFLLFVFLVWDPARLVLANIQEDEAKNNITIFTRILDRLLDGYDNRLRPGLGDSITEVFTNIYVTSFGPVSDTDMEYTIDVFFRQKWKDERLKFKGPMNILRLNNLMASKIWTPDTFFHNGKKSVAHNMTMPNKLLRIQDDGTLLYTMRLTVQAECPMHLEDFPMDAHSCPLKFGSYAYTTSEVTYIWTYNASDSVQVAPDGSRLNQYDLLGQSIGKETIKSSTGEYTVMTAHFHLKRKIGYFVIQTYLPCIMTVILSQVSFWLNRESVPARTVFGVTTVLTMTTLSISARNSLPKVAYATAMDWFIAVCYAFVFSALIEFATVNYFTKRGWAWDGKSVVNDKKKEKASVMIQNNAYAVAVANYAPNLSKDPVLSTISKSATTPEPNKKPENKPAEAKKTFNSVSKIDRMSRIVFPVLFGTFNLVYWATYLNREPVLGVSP
# [6] = biological target: GABA-A receptor; alpha-1/beta-3/gamma-2 (Homo sapiens) (UniProt P14867+P18507+P28472); experiment: Efficacy was measured as modulation of the current in response to GABA at hGABA alpha-1-beta-3-gamma-2 receptor expressed in Xenopus oocytes; conditions: Oocyte; procedure, shortened: as §1
SMILES,Ki [1] [nM],Efficacy [2] [%],Ki [3] [nM],Ki [4] [nM],Ki [5] [nM],Efficacy [6] [%]
c1ccc(-c2nnc3c4c(c(OCc5ccncn5)nn23)C2CCC4CC2)cc1,22,14,0.555,3.1,8.1,–
COc1cccnc1COc1nn2c(-c3ccccc3)nnc2c2c1C1CCC2CC1,17,8,0.65,2.4,9.1,–
c1ccc(-c2nnc3c4c(c(OCc5cscn5)nn23)C2CCC4CC2)cc1,68,33,1.2,10,21,33
COCCOc1cccnc1COc1nn2c(-c3ccccc3)nnc2c2c1C1CCC2CC1,13,97,0.5,3.9,9.8,77
Cn1ncnc1COc1nn2c(-c3ccccc3)nnc2c2c1C1CCC2CC1,11,22,0.39,2.8,5.2,–
CCCc1cccnc1COc1nn2c(-c3ccccc3)nnc2c2c1C1CCC2CC1,3.5,52,3.1,2.4,9.9,62
c1ccc(-c2nnc3c4c(c(OCc5cnccn5)nn23)C2CCC4CC2)cc1,16,27,0.77,3,6.5,–
c1ccc(-c2nnc3c4c(c(OCc5nc[nH]n5)nn23)C2CCC4CC2)cc1,–,49,–,–,–,–
c1ccc(-c2nnc3c4c(c(OCc5nccs5)nn23)C2CCC4CC2)cc1,100,27,2.7,18,35,84
c1ccc(-c2nnc3c4c(c(OCc5ccncc5)nn23)C2CCC4CC2)cc1,140,17,4.7,13,82,38
CCn1ccnc1COc1nn2c(-c3ccccc3)nnc2c2c1C1CCC2CC1,3.3,23,0.29,1,2.3,26
CCCn1cnc(COc2nn3c(-c4ccccc4)nnc3c3c2C2CCC3CC2)n1,78,83,9,40,50,–
Cn1ccnc1COc1nn2c(-c3ccccc3)nnc2c2c1C1CCC2CC1,19,24,0.45,4.3,7.1,24
Cc1ccnc(COc2nn3c(-c4ccccc4)nnc3c3c2C2CCC3CC2)c1,93,33,2,18,19,41
CCOc1cccnc1COc1nn2c(-c3ccccc3)nnc2c2c1C1CCC2CC1,3.9,46,0.36,1.1,2.8,66
Cc1cccnc1COc1nn2c(-c3ccccc3)nnc2c2c1C1CCC2CC1,9.8,7,0.46,2.1,2,17
N#Cc1cccnc1COc1nn2c(-c3ccccc3)nnc2c2c1C1CCC2CC1,13,17,0.54,1.7,5.9,–
Cc1ccnc(COc2nn3c(-c4ccccc4)nnc3c3c2C2CCC3CC2)c1C,11,17,1,1.7,4,–
Cc1ccc(COc2nn3c(-c4ccccc4)nnc3c3c2C2CCC3CC2)nn1,50,31,2.1,10,22,–
COC(=O)c1cccnc1COc1nn2c(-c3ccccc3)nnc2c2c1C1CCC2CC1,–,29,2.5,7.1,30,–
OCCCCOc1nn2c(-c3ccccc3)nnc2c2c1C1CCC2CC1,71,20,8.5,19,34,–
Cc1ccc(C)c(COc2nn3c(-c4ccccc4)nnc3c3c2C2CCC3CC2)n1,27,12,0.84,3.6,8.7,–
Cc1c[nH]c(COc2nn3c(-c4ccccc4)nnc3c3c2C2CCC3CC2)n1,85,28,0.9,7.8,15,–
c1ccc(-c2nnc3c4c(c(OCc5nc6ccccc6s5)nn23)C2CCC4CC2)cc1,> 1000,–,23,250,> 1000,–
Cc1csc(COc2nn3c(-c4ccccc4)nnc3c3c2C2CCC3CC2)n1,140,–,2.9,30,40,–
